From ChEMBL document CHEMBL1138202, “Tricyclic pyrazoles. 4. Synthesis and biological evaluation of analogues of the robust and selective CB2 cannabinoid ligand 1-(2',4'-dichlorophenyl)-6-methyl-N-piperidin-1-yl-1,4-dihydroindeno[1,2-c]pyrazole-3-carboxamide” (J Med Chem, 2006)

Legend:
Cannabinoid receptor 1 = Cannabinoid receptor 1 (Mus musculus, UniProt P47746); test: Displacement of [3H]CP-55940 from CD1 mouse brain CB1 receptor; assay type: tissue-based
Summary of the method: (§1)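 Male CD-1 mouse brain (minus cerebellum) for CB1 or spleen for CB2, homogenised in ice-cold TME (50 mM Tris-HCl, 1 mM EDTA, 3.0 mM MgCl2, pH 7.4) and centrifuged to membranes. GF/C filtration, scintillation counting. Triplicate, five independent experiments; sigmoid fit IC50 converted to Ki.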

Cannabinoid receptor 2 = Cannabinoid receptor 2 (Mus musculus, UniProt P47936); test: Displacement of [3H]CP-55940 from CD1 mouse spleen CB2 receptor; assay type: tissue-based; summary of the method: as §1
Sequence of Cannabinoid receptor 2 (P47936 whole entry): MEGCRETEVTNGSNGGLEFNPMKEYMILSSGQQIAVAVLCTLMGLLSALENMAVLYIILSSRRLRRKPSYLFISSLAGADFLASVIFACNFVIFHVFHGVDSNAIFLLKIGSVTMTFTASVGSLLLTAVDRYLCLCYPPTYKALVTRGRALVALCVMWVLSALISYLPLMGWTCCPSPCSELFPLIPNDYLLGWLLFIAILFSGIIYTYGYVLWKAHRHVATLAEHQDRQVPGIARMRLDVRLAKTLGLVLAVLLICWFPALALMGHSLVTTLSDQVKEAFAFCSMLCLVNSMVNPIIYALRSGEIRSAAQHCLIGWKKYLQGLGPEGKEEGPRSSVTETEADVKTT

[1] = target: Cannabinoid receptor (Mus musculus) (UniProt P47746+P47936); test: Selectivity for CD1 mouse CB2 receptor over CB1 receptor; assay type: protein assay
Sequence of Cannabinoid receptor (Mus musculus) (P47746 whole entry, looked up): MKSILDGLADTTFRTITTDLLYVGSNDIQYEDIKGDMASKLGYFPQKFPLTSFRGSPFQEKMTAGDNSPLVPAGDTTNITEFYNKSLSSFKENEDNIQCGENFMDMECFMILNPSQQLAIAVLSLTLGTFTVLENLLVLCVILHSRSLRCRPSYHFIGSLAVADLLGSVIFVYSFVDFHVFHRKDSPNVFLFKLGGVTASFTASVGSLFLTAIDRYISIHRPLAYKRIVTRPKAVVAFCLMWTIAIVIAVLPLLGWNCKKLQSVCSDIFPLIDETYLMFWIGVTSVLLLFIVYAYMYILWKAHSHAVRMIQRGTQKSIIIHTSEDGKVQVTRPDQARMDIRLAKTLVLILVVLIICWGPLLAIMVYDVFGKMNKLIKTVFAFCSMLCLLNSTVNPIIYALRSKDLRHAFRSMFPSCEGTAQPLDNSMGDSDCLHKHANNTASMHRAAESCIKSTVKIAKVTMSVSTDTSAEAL
Sequence of Cannabinoid receptor (Mus musculus) (P47936 whole entry, looked up): as the sequence (P47936 whole entry) above

[2] = target: Cannabinoid receptor 2 (Homo sapiens) (UniProt P34972); test: Intrinsic activity at CB2 receptor assessed as induction of ERK1/2 phosphorylation in HL60 cells at 10 nM after 10 mins relative to control; assay type: functional, cell-based
Sequence of Cannabinoid receptor 2 (Homo sapiens) (P34972 whole entry): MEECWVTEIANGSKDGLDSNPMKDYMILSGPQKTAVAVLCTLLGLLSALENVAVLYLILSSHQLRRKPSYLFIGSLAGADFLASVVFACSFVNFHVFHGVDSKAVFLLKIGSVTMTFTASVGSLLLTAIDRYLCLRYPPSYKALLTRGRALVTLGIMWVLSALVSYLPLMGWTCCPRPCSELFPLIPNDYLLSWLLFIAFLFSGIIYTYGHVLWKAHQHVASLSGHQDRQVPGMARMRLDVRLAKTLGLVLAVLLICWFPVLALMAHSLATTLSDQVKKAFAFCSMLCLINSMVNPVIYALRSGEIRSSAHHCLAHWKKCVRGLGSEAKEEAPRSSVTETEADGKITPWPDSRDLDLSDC
Summary of the method: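 HL-60 cells in RPMI 1640 with 10% heat-inactivated FBS, 37 °C, 5% CO2, used at 80% confluency. Compounds in medium with 1% DMSO added to the cell suspension for 10 min. Lysates western blotted with anti-phospho-MAPK 1/2 and read by chemiluminescence. Phospho-ERK 1/2 given as mean percentage of vehicle from five separate experiments.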

Sequence of Cannabinoid receptor 1 (P47746 whole entry): as the sequence (P47746 whole entry, looked up) above

SMILES	Ki (Cannabinoid receptor 1) [nM]	Ki (Cannabinoid receptor 2) [nM]	Ratio Ki [1]	Activity ([2]; HL-60) [%]	Activity ([2]; HL-60, filed as agonist)
COc1ccc(NC(=O)c2nn(-c3ccc(Cl)cc3Cl)c3c2Cc2cc(C)ccc2-3)cc1	> 10000	114	–	–	–
Cc1ccc(Cn2nc(C(=O)N[C@@H]3C(C)(C)[C@@H]4CC[C@@]3(C)C4)cc2-c2ccc(Cl)c(C)c2)cc1	–	–	250	–	–
Cc1ccc2c(c1)Cc1c(C(=O)NNc3ccccc3)nn(-c3ccc(Cl)cc3Cl)c1-2	2280	63	36	–	–
CCCCCCC(C)(C)c1ccc(C2CC(O)CC[C@H]2CCCO)c(O)c1 (single isomer, unassigned) [CP-55940]	1.5	1.11	–	–	–
Cc1ccc2c(c1)Cc1c(C(=O)NNc3ccc(Cl)cc3)nn(-c3ccc(Cl)cc3Cl)c1-2	> 10000	> 5000	–	–	–
Cc1cc2c(cc1Cl)Cc1c(C(=O)NN3CCCCC3)nn(-c3ccc(Cl)cc3Cl)c1-2	–	–	14	–	–
Cc1ccc(NC(=O)c2nn(-c3ccc(Cl)cc3Cl)c3c2Cc2cc(C)ccc2-3)cc1	> 5000	74	–	–	–
O=C(NN1CCCCC1)c1nn(-c2ccc(Cl)cc2Cl)c2c1Cc1cc(Cl)ccc1-2	–	–	6030	65	Agonist
Cc1ccc2c(c1)Cc1c(C(=O)NC3CCCCC3)nn(-c3ccc(Cl)cc3Cl)c1-2	900	7.6	118	61.3	Agonist
Cc1ccc2c(c1)Cc1c(C(=O)Nc3ccc(Cl)c(Cl)c3)nn(-c3ccc(Cl)cc3Cl)c1-2	> 10000	> 10000	–	–	–
Cc1ccc2c(c1)Cc1c(C(=O)Nc3ccc(F)cc3)nn(-c3ccc(Cl)cc3Cl)c1-2	> 5000	61	–	–	–
Cc1ccc2c(c1)Cc1c(C(=O)Nc3ccc(C(F)(F)F)cc3)nn(-c3ccc(Cl)cc3Cl)c1-2	> 10000	> 5000	–	–	–
Cc1cc2c(cc1Cl)-c1c(c(C(=O)NN3CCCCC3)nn1-c1ccc(Cl)cc1Cl)C2	–	200	4.6	–	–
Cc1ccc2c(c1)Cc1c(C(=O)Nc3ccc(Cl)cc3)nn(-c3ccc(Cl)cc3Cl)c1-2	> 10000	177	–	–	–
Cc1cc2c(cc1Cl)-c1c(c(C(=O)NC3CCCCC3)nn1-c1ccc(Cl)cc1Cl)C2	–	–	33	–	–
Cc1ccc2c(c1)Cc1c(C(=O)NNc3ccc([N+](=O)[O-])cc3)nn(-c3ccc(Cl)cc3Cl)c1-2	4500	2120	2	–	–
Cc1ccc2c(c1)Cc1c(C(=O)NN3CCCCC3)nn(-c3ccc(Cl)cc3Cl)c1-2	363	0.037	9810	83	Agonist
COc1ccc(NNC(=O)c2nn(-c3ccc(Cl)cc3Cl)c3c2Cc2cc(C)ccc2-3)cc1	> 5000	3000	–	–	–
Cc1ccc2c(c1)Cc1c(C(=O)Nc3ccccc3)nn(-c3ccc(Cl)cc3Cl)c1-2	2410	32.8	73	125	Agonist
Cc1ccc2c(c1)Cc1c(C(=O)Nc3ccc(Cl)cc3Cl)nn(-c3ccc(Cl)cc3Cl)c1-2	2630	> 5000	–	–	–
